How the values were obtained:
Type in all cases: cell-free, HEK-293T
[1] = biological target: T1, Phospholipase A and acyltransferase 5 (Homo sapiens, UniProt Q96KN8); test: Inhibition of full-length C-terminal FLAG-tagged human PLAAT5 expressed in HEK293T cell lysate preincubated for 30 mins followed by MB064 addition and measured after 20 mins by SDS-PAGE based ABPP analysis
T1 sequence (Q96KN8 whole entry): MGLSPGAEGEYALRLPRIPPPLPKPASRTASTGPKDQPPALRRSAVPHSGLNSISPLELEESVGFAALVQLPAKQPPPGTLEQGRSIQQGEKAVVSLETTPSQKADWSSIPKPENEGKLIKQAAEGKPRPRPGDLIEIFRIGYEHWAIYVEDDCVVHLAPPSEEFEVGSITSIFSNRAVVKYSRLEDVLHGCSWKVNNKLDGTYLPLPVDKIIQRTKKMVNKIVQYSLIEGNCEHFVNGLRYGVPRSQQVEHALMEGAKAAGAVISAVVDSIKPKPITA
How it was run: (§1)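 Dose–response competitive ABPP on cytosol only, from HEK293T overexpressing FLAG-tagged PLAAT. Inhibitor 30 min rt, then MB064 20 min rt. PLAAT2 0.25 μg/μL with 250 nM probe; PLAAT3 0.5 μg/μL with 250 nM; PLAAT4 and PLAAT5 1 μg/μL with 500 nM. Fluorescence normalized to Coomassie. IC50 from curves, reported as pIC50 ± SEM, n = 3.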

[2] = biological target: T2, Phospholipase A and acyltransferase 4 (Homo sapiens, UniProt Q9UL19); test: Inhibition of full-length C-terminal FLAG-tagged human PLAAT4 expressed in HEK293T cell lysate preincubated for 30 mins followed by MB064 addition and measured after 20 mins by SDS-PAGE based ABPP analysis; how it was run: as §1
T2 sequence (Q9UL19 whole entry): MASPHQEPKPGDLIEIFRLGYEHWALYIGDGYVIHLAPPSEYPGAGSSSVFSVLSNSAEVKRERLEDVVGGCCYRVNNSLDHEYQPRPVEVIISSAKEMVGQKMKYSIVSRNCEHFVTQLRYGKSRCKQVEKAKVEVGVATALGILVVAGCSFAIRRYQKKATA

[3] = biological target: T3, Phospholipase A and acyltransferase 2 (Homo sapiens, UniProt Q9NWW9); test: Inhibition of full-length C-terminal FLAG-tagged human PLAAT2 expressed in HEK293T cell lysate preincubated for 30 mins followed by MB064 addition and measured after 20 mins by SDS-PAGE based ABPP analysis; how it was run: as §1
T3 sequence (Q9NWW9 whole entry): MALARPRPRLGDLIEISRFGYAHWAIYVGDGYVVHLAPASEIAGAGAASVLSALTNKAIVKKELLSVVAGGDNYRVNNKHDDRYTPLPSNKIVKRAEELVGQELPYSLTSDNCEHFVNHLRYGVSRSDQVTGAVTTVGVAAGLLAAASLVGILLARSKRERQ

[4] = biological target: T4, Phospholipase A and acyltransferase 3 (Homo sapiens, UniProt P53816); test: Inhibition of full-length C-terminal FLAG-tagged human PLAAT3 expressed in HEK293T cell lysate preincubated for 30 mins followed by MB064 addition and measured after 20 mins by SDS-PAGE based ABPP analysis; settings: for pIC50: hek-293t; how it was run: as §1
T4 sequence (P53816 whole entry): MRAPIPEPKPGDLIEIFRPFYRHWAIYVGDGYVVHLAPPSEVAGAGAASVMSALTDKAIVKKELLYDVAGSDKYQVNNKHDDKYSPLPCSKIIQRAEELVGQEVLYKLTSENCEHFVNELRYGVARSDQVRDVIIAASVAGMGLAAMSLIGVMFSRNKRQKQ

Row | SMILES | IC50 [1] | IC50 [2] | IC50 [3] | IC50 [4] | pIC50 [4]
1 | O=C(/C=C/c1cccc(-c2ccccc2)c1)C(=O)NCCc1ccccc1 | 1000 nM | 2510 nM | 2510 nM | 3160 nM | 
2 | O=C(CCc1ccc(Cl)cc1)C(=O)N1CC[C@@H](c2ccccc2)C1 | > 10000 nM | > 10000 nM | > 10000 nM | > 10000 nM | 
3 | O=C(CCCc1ccccc1)C(=O)NCCc1ccc(Br)cc1 | 10 nM | 200 nM | 251 nM | 158 nM | 
4 | O=C(NCCc1ccccc1)C(=O)c1ccc(Cl)cc1 | > 10000 nM | > 10000 nM | > 10000 nM | > 10000 nM | 
5 | COc1ccc(CCNC(=O)C(=O)CCCc2ccccc2)cc1 | 79.4 nM | 1580 nM | 1580 nM | 794 nM | 
6 | COc1ccc(CCNC(=O)C(=O)CCCc2ccccc2)cc1OC | 316 nM | 6310 nM | 5010 nM | 1000 nM | 
7 | O=C(CCc1ccc(Cl)cc1)C(=O)N1CCOCC1 | > 10000 nM | > 10000 nM | > 10000 nM | > 10000 nM | 
8 | O=C(CCc1ccc(Cl)cc1)C(=O)N1CCCC1 | > 10000 nM | > 10000 nM | > 10000 nM | > 10000 nM | 
9 | Cc1ccc(CCNC(=O)C(=O)CCCc2ccccc2)cc1 | 39.8 nM | 1260 nM | 2000 nM | 126 nM | 
10 | O=C(CCCc1ccccc1)C(=O)NCCc1cccc(Cl)c1 | 50.1 nM | 1000 nM | 794 nM | 200 nM | 
11 | CN(C)C(=O)C(=O)CCc1ccc(Cl)cc1 | > 10000 nM | > 10000 nM | > 10000 nM | > 10000 nM | 
12 | CCNC(=O)C(=O)CCc1ccc(Cl)cc1 | 1000 nM | 3980 nM | 2510 nM | 7940 nM | 
13 | O=C(CCc1ccccc1)[C@H](F)C(=O)NCc1ccccc1 | > 10000 nM | > 10000 nM | > 10000 nM | > 10000 nM | 
14 | O=C(CCCc1ccccc1)C(=O)NCCc1ccc(Oc2ccc(C(F)(F)F)cn2)cc1 | 31.6 nM | 631 nM |  |  | 7
15 | COc1ccc(CCC(=O)C(=O)NCCc2ccccc2)cc1 | 1260 nM | 1260 nM | 3160 nM | 3160 nM | 
16 | O=C(CCc1ccccc1)C(=O)NCCc1ccccc1 | 1000 nM | 3160 nM | > 10000 nM | > 10000 nM | 
17 | O=C(CCCc1ccccc1)C(=O)NCCc1ccc(Oc2cnccn2)cc1 | 63.1 nM | 631 nM | 501 nM | 251 nM | 
18 | O=C(CCCc1ccccc1)C(=O)NCCc1ccc(Cl)cc1Cl | 63.1 nM | 794 nM | 1260 nM | 251 nM | 
19 | O=C(CCc1ccc(Cl)cc1)C(=O)NCCCCc1ccccc1 | 200 nM | 1580 nM | 631 nM | 1000 nM | 
20 | O=C(CCCc1ccccc1)C(=O)NCCc1ccc(Oc2ccnc(Cl)n2)cc1 | 79.4 nM | 200 nM | 631 nM | 251 nM | 
21 | O=C(CCc1ccccc1)C(F)(F)C(=O)NCc1ccccc1 | > 10000 nM | > 10000 nM | > 10000 nM | > 10000 nM | 
22 | O=C(CCc1ccc(Cl)cc1)C(=O)N1CCCCC1 | > 10000 nM | > 10000 nM | > 10000 nM | > 10000 nM | 
23 | CCN(CCc1ccccc1)C(=O)C(=O)CCc1ccc(Cl)cc1 | > 10000 nM | > 10000 nM | > 10000 nM | > 10000 nM | 
24 | O=C(/C=C/c1cccc(Br)c1)C(=O)NCCc1ccccc1 | 3160 nM | 7940 nM | > 10000 nM | > 10000 nM | 
25 | O=C(NCc1ccccc1)C(F)(F)C(O)CCc1ccccc1 (stereo not drawn) | > 10000 nM | > 10000 nM | > 10000 nM | > 10000 nM | 
26 | O=C(/C=C/c1ccccc1)C(=O)NCCc1ccccc1 | 6310 nM | 10000 nM | 7940 nM | 1580 nM | 
27 | O=C(CCc1ccc(F)cc1)C(=O)NCCc1ccccc1 | 1580 nM | 10000 nM | 7940 nM | 5010 nM | 

Row | SMILES | IC50 [1] | IC50 [2] | IC50 [3] | IC50 [4] | pIC50 [4]
28 | CN1CCN(C(=O)C(=O)CCc2ccc(Cl)cc2)CC1 | > 10000 nM | > 10000 nM | > 10000 nM | > 10000 nM | 
29 | O=C(CCc1ccc(Cl)cc1)C(=O)N1CCC[C@H]1Cc1ccccc1 | > 10000 nM | > 10000 nM | > 10000 nM | > 10000 nM | 
30 | CC(=O)C(=O)NCCc1ccccc1 | > 10000 nM | > 10000 nM | > 10000 nM | > 10000 nM | 
31 | O=C(CCCc1ccccc1)C(=O)NCCc1ccc(O)cc1 | 158 nM | 2510 nM | 1260 nM | 1580 nM | 
32 | O=C(CCc1ccc(Cl)cc1)C(=O)N1CCCC[C@H]1c1ccccc1 | > 10000 nM | > 10000 nM | > 10000 nM | > 10000 nM | 
33 | O=C(CCc1ccc(C(F)(F)F)cc1)C(=O)NCCc1ccccc1 | 316 nM | 2510 nM | 2000 nM | 7940 nM | 
34 | O=C(CCc1ccccc1)CC(=O)NCc1ccccc1 | > 10000 nM | > 10000 nM | > 10000 nM | > 10000 nM | 
35 | O=C(CCc1ccc(Cl)cc1)C(=O)NCCc1ccccc1 |  |  |  |  | 6
36 | O=C(CCc1ccccc1Cl)C(=O)NCCc1ccccc1 | 1580 nM | 2510 nM | 1260 nM | 2000 nM | 
37 | O=C(CCCc1ccccc1)C(=O)NCCc1ccc(Oc2ccc(C(F)(F)F)nc2)cc1 | 79.4 nM | 79.4 nM | 200 nM | 158 nM | 
38 | COc1ccc(/C=C/C(=O)C(=O)NCCc2ccccc2)cc1 | 1000 nM | 2510 nM | 1580 nM | 5010 nM | 
39 | Cc1ccc(CCC(=O)C(=O)NCCc2ccccc2)cc1 | 2510 nM | 1580 nM | 5010 nM | 2000 nM | 
40 | O=C(CCCc1ccccc1)C(=O)NCCc1ccccc1 | 100 nM | 631 nM | 501 nM | 398 nM | 
41 | O=C(/C=C/c1ccc(Br)cc1)C(=O)NCCc1ccccc1 | 631 nM | 6310 nM | 5010 nM | 2510 nM | 
42 | COCCN(CCOC)C(=O)C(=O)CCc1ccc(Cl)cc1 | > 10000 nM | > 10000 nM | > 10000 nM | > 10000 nM | 
43 | O=C(CCc1ccc(Cl)cc1)C(=O)NCc1ccccc1 | 251 nM | 2510 nM | 2510 nM | 1580 nM | 
44 | O=C(CCCc1ccccc1)C(=O)NCCc1ccc(Oc2ncccn2)cc1 | 251 nM | 1260 nM | 2000 nM | 2000 nM | 
45 | CN(CCc1ccccc1)C(=O)C(=O)CCc1ccc(Cl)cc1 | > 10000 nM | > 10000 nM | > 10000 nM | > 10000 nM | 
46 | CCOC(=O)C(F)(F)C(O)CCc1ccccc1 (stereo not drawn) | > 10000 nM | > 10000 nM | > 10000 nM | > 10000 nM | 
47 | O=C(CCCCc1ccccc1)C(=O)NCCc1ccccc1 | 158 nM | 1580 nM | 3160 nM | 1000 nM | 
48 | O=C(CCc1ccccc1)C(F)(F)C(=O)NCCc1ccccc1 | > 10000 nM | > 10000 nM | > 10000 nM | > 10000 nM | 
49 | O=C(CCCc1ccccc1)C(=O)NCCc1ccccc1Cl | 794 nM | 2510 nM | 6310 nM | 1260 nM | 
50 | O=C(NCCc1ccccc1)C(=O)c1ccccc1 | > 10000 nM | > 10000 nM | > 10000 nM | > 10000 nM | 
51 | O=C(/C=C/c1ccc(Cl)cc1)C(=O)NCCc1ccccc1 | 631 nM | 2510 nM | 1580 nM | 2510 nM | 
52 | O=C(CCc1cccc(Cl)c1)C(=O)NCCc1ccccc1 | 1260 nM | 1260 nM | 2510 nM | 1580 nM | 
53 | O=C(CCc1ccc(Cl)c(Cl)c1)C(=O)NCCc1ccccc1 | 100 nM | 1000 nM | 2000 nM | 100 nM | 

— ChEMBL document CHEMBL4622983, “Structure-Activity Relationship Studies of α-Ketoamides as Inhibitors of the Phospholipase A and Acyltransferase Enzyme Family” (J Med Chem, 2020)
